Most compounds without a hit are left out; they make up all but 3.6% or so of the library.
UCH37 DUB inh: inhibitors of human UCH37 deubiquitinase, primary screen, biochemical, Ub-AMC cleavage, fluorescence; purified proteasome/UCH37; inhibition, % (test concentration not listed); 330,000 tested, 0.33% active; AID 588478, 2011;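 active means mean inhibition over replicate wells above about 20%, limit read from the data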
Target sequence (Q9Y5K5 whole entry, looked up): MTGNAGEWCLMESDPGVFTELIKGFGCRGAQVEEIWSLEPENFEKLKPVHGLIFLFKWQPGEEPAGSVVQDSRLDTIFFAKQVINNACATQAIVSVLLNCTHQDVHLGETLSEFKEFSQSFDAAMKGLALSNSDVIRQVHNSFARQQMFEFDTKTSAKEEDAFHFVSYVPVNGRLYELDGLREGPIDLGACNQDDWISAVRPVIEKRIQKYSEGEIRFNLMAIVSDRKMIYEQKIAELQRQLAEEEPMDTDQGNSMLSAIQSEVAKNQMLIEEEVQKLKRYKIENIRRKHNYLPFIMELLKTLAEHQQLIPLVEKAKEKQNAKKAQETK
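Test system – human UCH37 enzyme supplied as purified proteasome complex · Incubation – 30 min preincubation with enzyme, 25 min cleavage at room temperature · Detection – AMC fluorescence from Ub-AMC cleavage, excitation 355 nm, emission 460 nm · Benchmarks – no-proteasome wells (full inhibition) and compound-free wells (no inhibition)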
NadD block: inhibitors of S. aureus NadD, primary screen, biochemical, colorimetric, uHTS | Nicotinate-nucleotide adenylyltransferase NadD (Staphylococcus aureus N315) | purified NadD enzyme, colorimetric absorbance read-out | inhibition, % at 20 µM | 360,000 tested, 0.78% active | AID 602399, 2012; in the data active means inhibition above about 26%
SENP1 FRET inh: human SENP1 catalytic domain inhibitors, primary screen, biochemical, FRET, uHTS | inhibition, % at 10 µM | 360,000 tested, 0.21% active | recombinant SENP1 catalytic domain, CyPet-SUMO1-YPet FRET cleavage | Sentrin-specific protease 1 (Homo sapiens), Q9P0U3;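 active means inhibition at least 30% at 10 µM, raw YFP signal under a set limit, fluorescence ratio 0.5 to 1.5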
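Test system: hSENP1 catalytic domain, recombinant; Amount: 20 pM final SENP1 enzyme; Medium: Tris pH 8 buffer plus EDTA, NaCl, BME, BSA, NP40, catalase; Schedule: 50 min enzyme reaction, room temperature, light-protected; Technique: FRET fluorescence in CFP and YFP emission channels; Controls: no-enzyme wells low, DMSO-plus-enzyme wells high control.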
NR3A LBD binder: binders of NR3A ligand-binding domain, primary screen, biophysical, differential scanning fluorimetry, uHTS | Glutamate receptor ionotropic, NMDA 3A (GRIN3A) ligand-binding domain | NR3A LBD differential scanning fluorimetry, Tm shift; 0% = protein alone, 100% = glycine-bound protein | Tm shift relative to glycine control, % at 25 µM | 340,000 tested, 2.5% active;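 active means melting temperature shift of at least 10% of the positive control shift, at one fixed dose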
ATG4B inhibitor: ATG4B protease inhibitors, primary screen, biochemical, fluorescence, uHTS; 340,000 tested, 0.51% active; ATG4B cleavage of LC3-PLA2, NBD-HPC fluorescence, 1 h; inhibition, % at 8.33 µM; AID 504462, 2011; in the data active means inhibition above about 40%
Each line names hits and unclear results; the compound was inactive in the other large screens.

O=C(O)c1cc(NN=C/C(Cl)=C/c2ccccc2)ccc1Cl	none (no result: NadD block, SENP1 FRET inh, NR3A LBD binder, ATG4B inhibitor)
COc1ccc(NC(=O)ON=Cc2ccccc2Cl)cc1	none (no result: NadD block, SENP1 FRET inh, NR3A LBD binder, ATG4B inhibitor)
Cc1ccc(S(=O)(=O)N/N=C2/CC(c3ccccc3)Oc3ccccc32)cc1[N+](=O)[O-] (stereo not given)	NR3A LBD binder 25 (no result: UCH37 DUB inh)
COc1ccc(NC(=O)c2cccc3c2C(=O)c2ccc(-c4ccc(F)cc4OCc4ccccc4)cc2S3(=O)=O)cc1	NadD block 30
Fc1ccc(NC(=S)NN=Cc2ccc(F)c(F)c2)c(F)c1	none (no result: NadD block, SENP1 FRET inh, NR3A LBD binder, ATG4B inhibitor)
CCCC1C2C(=O)N(c3ccccc3OC)C(=O)C2ON1c1ccccc1 (stereo not given)	NR3A LBD binder 20
COc1ccc(/C=C2\SC(=S)N(CCC(=O)Nc3ccc(O)cc3)C2=O)cc1	NR3A LBD binder 15
CC1CCN(S(=O)(=O)c2ccc3c(c2)C(=NO)c2cc(S(=O)(=O)N4CCC(C)CC4)ccc2-3)CC1	none
COc1ccccc1N(C)S(=O)(=O)c1ccc(C(=O)OCC(=O)c2c[nH]c3ccccc23)cc1	NR3A LBD binder 23.3
Cc1cc(C=Nn2cnnc2)c(C)n1-c1ccc(C(=O)O)cc1	none (no result: NadD block, SENP1 FRET inh, NR3A LBD binder, ATG4B inhibitor)
COc1ccc2ccccc2c1C=NNC(=O)c1cccc(C)c1	none (no result: NadD block, SENP1 FRET inh, NR3A LBD binder, ATG4B inhibitor)
C/C(C=NN1CCN(c2ccccc2)CC1)=C\c1ccco1	none (no result: NadD block, SENP1 FRET inh, NR3A LBD binder, ATG4B inhibitor)
COc1cc(C)cc(C(=O)C=Cc2ccccc2)c1O	NR3A LBD binder 17
CN(C)c1ccc(/C=C(\C#N)C(=O)Nc2nc3c(s2)CCN(Cc2ccccc2)C3)cc1	NadD block 33
CC(=O)NC1=C(Nc2ccc(N(C)C)cc2)C(=O)c2ccccc2C1=O	none (no result: UCH37 DUB inh)
O=[N+]([O-])c1cccc(C=Nn2c(COc3ccccc3)n[nH]c2=S)c1	none (no result: NadD block, SENP1 FRET inh, NR3A LBD binder, ATG4B inhibitor)
Cc1ccc(Cn2cc(C=NNc3ccc([N+](=O)[O-])cn3)c3ccccc32)cc1	none (no result: NadD block, SENP1 FRET inh, NR3A LBD binder, ATG4B inhibitor)
Cc1ccc(C)c(-c2cc(C(=O)Nc3sc(C)c(C)c3C(N)=O)c3ccccc3n2)c1	NadD block 34.7, NR3A LBD binder 14.1
N/C(=N\OC(=O)c1cccc2ccccc12)c1cccc([N+](=O)[O-])c1	NR3A LBD binder 26 (no result: UCH37 DUB inh)
O=C(O)c1cccc(N/N=C/c2sc(N3CCOCC3)nc2-c2ccccc2)c1	NR3A LBD binder 14 (no result: UCH37 DUB inh)
CCSC1=N/C(=C\c2ccc(C(=O)O)cc2)C(=O)S1	NR3A LBD binder 20
CCn1c(=NC(=O)CS(=O)(=O)c2ccc(C)cc2)sc2cccc(OC)c21	none
Cc1ccccc1NC(=O)C(=O)N/N=C/c1cccc(Br)c1	NR3A LBD binder 34.3 (no result: UCH37 DUB inh)
COc1ccc(C(=O)CCc2ccccc2)c(O)c1	none
CC(=NNc1cc(N2CCOCC2)ncn1)c1ccc(O)cc1	none (no result: NadD block, SENP1 FRET inh, NR3A LBD binder, ATG4B inhibitor)
O=C(CC1S/C(=N/N=C/C=C/c2ccccc2)NC1=O)Nc1ccc(Cl)c(Cl)c1 (stereo not given)	NR3A LBD binder 37 (no result: UCH37 DUB inh)
CC(=O)c1cccc(NC(=O)CC2S/C(=N/N=C/c3ccccc3)NC2=O)c1 (stereo not given)	none (no result: UCH37 DUB inh)
COc1ccc(CN2C(=O)c3ccccc3C(C=NOCc3ccc(C)cc3)C2=O)cc1 (stereo not given)	none (no result: NadD block, SENP1 FRET inh, NR3A LBD binder, ATG4B inhibitor)
COc1cc(/C=C/C(=O)O)ccc1OS(=O)(=O)c1ccc(C)cc1	none
C[n+]1c2cc(N)ccc2cc2ccc(N)cc21	NadD block 33 (no result: UCH37 DUB inh)
c1cc2c3c(cccc3c1)NC1(CCCCC1)N2	NadD block 36
CCOc1ccc(/C=C2/SC(=S)N(CCC(=O)Nc3ccc(C(=O)O)cc3)C2=O)cc1	NadD block 38
COc1cccc(/C(O)=C2/C(=O)C(=O)N(CCCN3CCOCC3)C2c2ccncc2)c1 (stereo not given)	UCH37 DUB inh 20
Cc1ccc(NC(=O)c2cc(S(=O)(=O)NCCC3=CCCCC3)ccc2F)cc1F	NR3A LBD binder 17
